Most compounds without a hit are left out; they make up all but 2.5% or so of the library.
ABHD5-PLIN5 inh: ABHD5-PLIN5 protein interaction inhibition. Split G. princeps luciferase complementation, luminescence, 4 h. inhibition, % at 4 µM. 360,000 compounds, 0.78% hits. AID 602281;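 active = inhibition above the mean inhibition across every tested compound plus 3 SD, cut at about 22% in these data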;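 also: 0% = DMSO only wells and the 100% control is not disclosed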
NadD inh: blocks S. aureus nicotinate mononucleotide adenylyltransferase; inhibition, % at 20 µM; purified NadD enzyme, colorimetric absorbance read-out; 360,000 compounds, 0.78% hits; in the data active = inhibition above about 26%
SENP1 inh: inhibitors of human SENP1 SUMO protease catalytic domain | recombinant SENP1 catalytic domain, CyPet-SUMO1-YPet FRET cleavage | Q9P0U3 | inhibition, % at 10 µM | 360,000 compounds, 0.21% hits | AID 624204;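 active = inhibition at least 30% at 10 µM, raw YFP signal under a set limit, fluorescence ratio 0.5 to 1.5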;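 also: 0% = enzyme with DMSO and 100% = no enzyme wells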
Target sequence (Q9P0U3 419-644 limits assumed): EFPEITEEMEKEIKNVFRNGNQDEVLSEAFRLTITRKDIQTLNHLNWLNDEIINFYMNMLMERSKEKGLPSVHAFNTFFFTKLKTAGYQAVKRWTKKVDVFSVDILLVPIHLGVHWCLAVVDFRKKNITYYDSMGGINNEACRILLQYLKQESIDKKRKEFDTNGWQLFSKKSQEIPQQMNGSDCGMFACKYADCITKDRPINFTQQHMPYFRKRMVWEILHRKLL
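Test system: human SENP1 catalytic domain; medium: Tris pH 8 buffer plus EDTA, NaCl, BME, BSA, NP40, catalase; incubation: 50 min reaction at room temperature; technique: FRET, CFP and YFP emission; controls: no-enzyme low control and enzyme-plus-DMSO high control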
GRK2 inh: human GRK2 inhibition via aptamer displacement; P25098; bead flow cytometry, FAM-aptamer displacement from GRK2; inhibition of aptamer binding, % at 10 µM; 330,000 compounds, 0.59% hits; AID 488847;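 active = inhibition of aptamer binding above 40%, roughly 3 SD of noise, on plates passing a quality check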;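 also: median bead fluorescence of bound FAM aptamer so fluorescent compounds give negative values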
B2AR ag: human beta-2 adrenergic receptor agonism by FAP; P07550; Am2.2-beta2AR cells, FAP receptor internalization, flow cytometry; response, % (no concentration beside the values); 340,000 compounds, 0.43% hits; AID 504454;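 active = response above a set limit, near 3 SD of response in nonfluorescent compounds, cut at about 42% in these data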
Target sequence (P07550 whole entry, looked up): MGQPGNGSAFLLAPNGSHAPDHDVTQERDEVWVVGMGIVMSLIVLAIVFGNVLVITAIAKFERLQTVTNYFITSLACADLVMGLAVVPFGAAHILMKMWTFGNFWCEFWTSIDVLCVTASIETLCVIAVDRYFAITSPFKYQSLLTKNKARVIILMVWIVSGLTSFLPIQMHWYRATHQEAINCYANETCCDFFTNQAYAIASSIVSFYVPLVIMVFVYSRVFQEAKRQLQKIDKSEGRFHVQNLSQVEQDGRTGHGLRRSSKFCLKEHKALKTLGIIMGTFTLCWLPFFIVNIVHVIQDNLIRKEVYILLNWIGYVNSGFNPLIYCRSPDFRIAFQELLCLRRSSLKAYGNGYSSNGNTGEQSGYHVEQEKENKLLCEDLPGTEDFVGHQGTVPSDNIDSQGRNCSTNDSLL
GRK2 inh confirm: human GRK2 inhibition confirmation, cherry pick 1; shares compounds with GRK2 inh; bead-bound GRK2, FAM-aptamer displacement, flow cytometry; aptamer displacement, % at 10 µM; 2,000 compounds, 4% hits;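 active = aptamer displacement above 40%, near three times the noise of non-fluorescent compounds, on plates passing quality checks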;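 also: negative values mostly reflect intrinsic compound fluorescence rather than true enhancement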
Aptamer quench SP: counter-screen for GRK2 aptamer inhibitors: fluorescent aptamer quenchers; shares compounds with GRK2 inh; Carboxyfluorescein RNA aptamer on beads, flow cytometry quenching; stronger effect = lower value; fluorescence response (% of DMSO), % at 10 µM; 2,000 tested, under 10 active;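 active = compounds that quench the bead-bound fluorescent RNA probe, cutting fluorescence to under half of the solvent control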;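 also: counterscreen run without GRK2 so only probe quenching by compound is measured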
GRK2 confirm 2: human GRK2 inhibition confirmation, cherry pick 2; 360 tested, under 10 active; AID 504782; shares compounds with GRK2 inh; inhibition of aptamer binding, % at 10 µM; bead-bound GRK2, FAM-aptamer displacement, flow cytometry;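 active = inhibition of aptamer binding above 40%, about triple the noise seen with nonglowing compounds, on plates passing quality control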;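 also: negative values mostly come from compounds that fluoresce themselves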
FAM quench CP2: aptamer fluorescence quenching in GRK2 counter-screen; carboxyfluorescein RNA aptamer beads, flow cytometry quenching; stronger effect = lower value; shares compounds with GRK2 inh; 360 tested, under 10 active; fluorescence response vs DMSO, % at 10 µM;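 active = response vs DMSO under 50%, meaning signal dropped by over half, treated as fluorescence quencher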;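 also: labelled aptamer on streptavidin beads without GRK2 as a quench counter-screen; 100% = bead fluorescence of DMSO wells and lower means quenching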
The depositor's hits bear a star; nt = no result given.

SMILES	ABHD5-PLIN5 inh	NadD inh	SENP1 inh	GRK2 inh	B2AR ag	GRK2 inh confirm	Aptamer quench SP	others
CCCCC1CC(=O)NC1(C(=O)OCC)C(=O)OCC (centres undefined)	-1	-1	2	nt	6	nt	nt
c1coc(-c2nnc(-c3ccco3)nn2)c1	5	9	26	88*	-3	6	103
CCOC(=O)C1CCCCN1Cc1ccc(F)cc1 (centres undefined)	9	0	0	75*	-4	0	102
COc1ccc(-c2cc(C(=O)NCCCn3ccnc3)c3ccccc3n2)c(OC)c1	5	17	-2	0	-22	nt	nt
COc1ccc([C@H]2Cc3cc(O)cc(O)c3C(=O)O2)cc1O	16	0	-6	4	1	nt	nt
CCn1cc(/C=N\NC(=O)c2c[nH]c3ccccc23)c(C)n1	3	-8	3	0	3	nt	nt
COC(=O)C1=C(C)N(CCC2=CCCCC2)C(=O)C1	3	0	2	0	-6	nt	nt
CCN(CCCNC(=O)Cn1ncc2c([nH]c3ccc(C)cc32)c1=O)c1ccccc1	-8	12	1	48*	6	-2	98
COc1cccc(CN2CC(C(=O)NCCOc3cccnc3)CCC2=O)c1 (centres undefined)	11	-1	1	3	3	nt	nt
Cc1occc1C(=O)NCc1cccc(CNC(=O)c2ccoc2C)c1	11	7	-10	47*	6	0	98
CCn1c(=O)[nH]c(=O)c2c(N)c(C(=O)c3cc(F)ccc3F)sc21	0	-3	-6	2	-4	nt	nt
CCCN(CCC)CCCNC(=O)c1ccc(CS(=O)(=O)c2c(Cl)cccc2Cl)o1	-5	-8	2	48*	0	nt	nt	GRK2 confirm 2=-14;FAM quench CP2=99
O=C(CC(Cc1ccccc1)C(=O)O)Nc1ccc(Cl)c(Cl)c1 (centres undefined)	5	-3	3	99*	3	-2	100
COc1cccc(C(=O)OCC(=O)c2c[nH]c3ccccc23)c1OC	-5	-13	-8	43*	2	-7	122
CC(C)NC(=O)c1ccc2sc([C@@H]3O[C@H](CO)[C@H](O)[C@H](O)[C@H]3O)nc2c1	0	6	1	nt	nt	nt	nt
COCCn1c(=S)[nH]c2cc(C(=O)N3CCN(Cc4ccc5c(c4)OCO5)CC3)ccc2c1=O	-6	5	1	45*	-5	2	101
Cc1cc(Cl)ccc1OCCCC(=O)N1CCN(C(=O)c2ccco2)CC1	4	2	1	78*	-17	-1	100
COc1cccc(C(=O)N=c2sc3c(C)ccc(OC)c3n2C)c1	11	-2	1	0	-10	nt	nt
Cc1ccc(C(=O)Nc2cccc(C(F)(F)F)c2)cc1NC(=O)c1ccno1	2	-8	2	1	-8	3	103
CCN(CCCNC(=O)Cn1ncc2c([nH]c3ccc(C)cc32)c1=O)c1cccc(C)c1	1	6	3	0	11	-6	99
CCc1nnc(NS(=O)(=O)c2ccc(NC(=O)COc3ccc4ccccc4c3)cc2)s1	-6	-3	-1	51*	-1	3	98
O=C(Cc1ccc(S(=O)(=O)N2CCOCC2)s1)Nc1ccccc1Br	-5	-10	-18	2	-1	nt	nt
CCOc1ccc2nc(NC(=O)CCn3cccc3)sc2c1	4	-5	0	34	6	3	98
CCOc1ccc2[nH]c(=O)c(CN(CC3COCCO3)C(=O)c3ccc(C)cc3)cc2c1 (centres undefined)	2	7	2	5	-6	nt	nt
O=C1NC(=Nc2ccc(O)cc2)S/C1=C/c1ccco1	5	-3	7	0	-15	nt	nt
SMILES	ABHD5-PLIN5 inh	NadD inh	SENP1 inh	GRK2 inh	B2AR ag	GRK2 inh confirm	Aptamer quench SP	others
CCn1c(SCC(=O)Nc2nc(C)cs2)nnc1-c1ccncc1	1	-1	1	0	-6	nt	nt
O=C(O)c1ccc2c(c1)C(=O)/C(=C\c1ccco1)C2=O	2	-2	31*	58*	-2	-4	94
Cc1ccc(NC(=O)COc2ccc3c(c2)OCO3)c(C)c1	-5	-7	2	0	-4	nt	nt
CC1CC(C)CN(S(=O)(=O)c2cccc(C(=O)OCCN3CCCC3=O)c2)C1 (centres undefined)	-4	-1	1	89*	8	2	98
CSCCC(NS(=O)(=O)c1ccc(C)cc1)C(=O)N1CCN(S(=O)(=O)c2ccc(F)cc2)CC1 (centres undefined)	0	-3	-2	0	3	nt	nt
COC(=O)C1=C(C)N(Cc2ccccc2)C(=NCc2ccccc2)N[C@H]1c1cccc(F)c1	20	1	-2	0	28	nt	nt
CCOC(=O)c1c(NC(=O)CSc2nc3ccccc3c(=O)n2-c2ccc(F)cc2)sc(C(C)=O)c1C	-6	17	1	73*	0	-3	103
COc1cccc2sc(N(CCN(C)C)C(=O)/C=C/c3cccs3)nc12	20	-2	2	0	6	nt	nt
CCOC(=O)c1c(NC(=O)COc2ccccc2C#N)sc2c1CC(C)(C)NC2(C)C	4	-10	-2	0	5	nt	nt
CCN(/N=C/c1ccc(Cl)cc1)c1cc(=O)n(C)c(=O)[nH]1	1	-2	-15	92*	2	-8	95
CCCc1cc(=O)[nH]c(SCC(=O)c2c[nH]c3ccccc23)n1	-5	7	7	59*	2	-2	116
O=C(CN1C(=O)COc2ccc(S(=O)(=O)N3CCOCC3)cc21)Nc1cccc(Cl)c1	-9	0	-1	66*	1	-5	101
O=C(NCc1ccccc1Cl)c1cccc(NC2=NC3CS(=O)(=O)CC3S2)c1 (centres undefined)	-3	3	0	2	5	-2	97
CCCCn1c(=NC(=O)c2cccnc2)c(C(=O)OCC)cc2c(=O)n3ccccc3nc21	-5	2	-23	nt	-1	nt	nt
O=C(COC(=O)c1cc2c(s1)CCC2)Nc1ccc(F)cc1	-5	1	-33	36	4	nt	nt

Source: PubChem BioAssay
